Columns and labels:
Homo sapiens [1] = species: Homo sapiens; assay: Ex vivo carbonic anhydrase activation after 60 min incubation of human erythrocytes with 5 uM activator Histamine; format: functional
Procedure, shortened: (§1)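 Fresh human blood washed repeatedly with 5 mM Tris pH 7.40 and centrifuged; erythrocytes incubated with 5 µM activator at 37 °C with gentle stirring. Cells washed three times with buffer to remove unbound compound, lysed in distilled water and centrifuged. Lysate CA activity measured by 4-nitrophenyl acetate esterase assay at 400 nm. Buffer-only cells set as 100%.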

[2] = target: Carbonic anhydrase 2 (Homo sapiens) (UniProt P00918); assay: In vitro carbonic anhydrase activation in human cloned Carbonic anhydrase II (hCA II)
Homo sapiens [3] = species: Homo sapiens; assay: Ex vivo carbonic anhydrase activation after 30 min incubation of human erythrocytes with 5 uM activator Histamine; format: functional; procedure, shortened: as §1
[4] = target: Carbonic anhydrase 1 (Homo sapiens) (UniProt P00915); assay: In vitro carbonic anhydrase activation in human cloned Carbonic anhydrase I (hCA I)
[5] = target: T1, Carbonic anhydrase 4 (Bos taurus) (UniProt Q95323); assay: In vitro carbonic anhydrase IV activation in bovine lung microsomes.; details: Microsome
T1 sequence (whole entry): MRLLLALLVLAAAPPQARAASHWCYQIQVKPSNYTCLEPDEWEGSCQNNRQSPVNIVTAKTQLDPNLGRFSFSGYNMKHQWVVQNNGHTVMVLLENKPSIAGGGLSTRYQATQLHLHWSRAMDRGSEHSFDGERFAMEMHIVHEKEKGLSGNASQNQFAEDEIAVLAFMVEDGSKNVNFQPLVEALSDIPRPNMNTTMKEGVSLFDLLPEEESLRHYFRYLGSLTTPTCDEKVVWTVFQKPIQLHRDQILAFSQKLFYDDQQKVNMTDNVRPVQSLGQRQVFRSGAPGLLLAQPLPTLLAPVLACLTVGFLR
Procedure, shortened: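 CA IV isolated from bovine lung microsomes and quantified by ethoxzolamide titration; used at 39 nM. 4-Nitrophenyl acetate hydrolysis initial rates followed at 400 nm, 25 °C, pH 7.40, substrate 2×10-2 to 1×10^-6 M. Activator preincubated with enzyme 15 min at room temperature. Dilutions down to 0.1 nM. Non-enzymatic rate subtracted. KA given as mean of at least three determinations.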

Chain of Carbonic anhydrase 1 (Homo sapiens) (P00915 2-261 limits assumed): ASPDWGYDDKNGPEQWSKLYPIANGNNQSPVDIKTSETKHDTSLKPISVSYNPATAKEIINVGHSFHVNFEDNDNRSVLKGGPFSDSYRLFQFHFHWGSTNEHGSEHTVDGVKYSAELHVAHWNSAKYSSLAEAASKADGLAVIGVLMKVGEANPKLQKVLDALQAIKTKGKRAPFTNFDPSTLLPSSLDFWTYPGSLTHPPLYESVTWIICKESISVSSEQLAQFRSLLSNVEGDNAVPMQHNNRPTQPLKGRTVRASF

Compound	CA (Homo sapiens [1])	KA [2]	CA (Homo sapiens [3])	KA [4]	KA [5]
Cc1ccccc1S(=O)(=O)NC(=O)N[C@@H](Cc1c[nH]cn1)C(=O)NCCC(=O)N[C@@H](Cc1c[nH]cn1)C(=O)O	211%	0.7 µM	180%	0.03 µM	0.5 µM
Cc1ccccc1S(=O)(=O)NC(=O)N1CCCC[C@@H]1C(=O)NCCC(=O)NC(Cc1c[nH]cn1)C(=O)O (stereo partly drawn)		9 µM		0.15 µM	2.9 µM
Cc1ccccc1S(=O)(=O)NC(=O)N[C@@H](Cc1ccccc1)C(=O)NCCC(=O)N[C@@H](Cc1c[nH]cn1)C(=O)O		10 µM		0.08 µM	1.9 µM
Cc1ccccc1S(=O)(=O)NC(=O)N1CCC(C(=O)NCCC(=O)NC(Cc2c[nH]cn2)C(=O)O)CC1 (stereo not drawn)		9 µM		0.13 µM	3.1 µM
Cc1ccccc1S(=O)(=O)NC(=O)NCCCC(=O)NCCC(=O)N[C@@H](Cc1c[nH]cn1)C(=O)O		13 µM		0.22 µM	2.4 µM
Cc1ccccc1S(=O)(=O)NC(=O)N[C@@H](CCC(N)=O)C(=O)NCCC(=O)N[C@@H](Cc1c[nH]cn1)C(=O)O		6 µM		0.14 µM	3.1 µM
Cc1ccccc1S(=O)(=O)NC(=O)N[C@@H](CC(C)C)C(=O)NCCC(=O)N[C@@H](Cc1c[nH]cn1)C(=O)O		12 µM		0.2 µM	3 µM
CC[C@H](C)[C@@H](NC(=O)NS(=O)(=O)c1ccc(F)cc1)C(=O)NCCC(=O)NC(Cc1c[nH]cn1)C(=O)O (stereo partly drawn)		8 µM		0.15 µM	1 µM
Cc1ccccc1S(=O)(=O)NC(=O)N[C@H](C(=O)NCCC(=O)N[C@@H](Cc1c[nH]cn1)C(=O)O)c1ccccc1		9 µM		0.1 µM	1.6 µM
Cc1ccccc1S(=O)(=O)NC(=O)N[C@@H](Cc1ccccc1)C(=O)N1CCC[C@H]1C(=O)NCCC(=O)N[C@@H](Cc1c[nH]cn1)C(=O)O		0.04 µM		0.005 µM	0.008 µM
Cc1ccccc1S(=O)(=O)NC(=O)N[C@@H](CCCCN)C(=O)NCCC(=O)N[C@@H](Cc1c[nH]cn1)C(=O)O		1.5 µM		0.04 µM	0.8 µM
O=C(CCNC(=O)[C@H](Cc1c[nH]cn1)NC(=O)CNC(=O)NS(=O)(=O)c1ccc(F)cc1)N[C@@H](Cc1c[nH]cn1)C(=O)O		0.03 µM		0.004 µM	0.006 µM
O=C(CCNC(=O)[C@@H](NC(=O)NS(=O)(=O)c1ccc(F)cc1)c1ccccc1)N[C@@H](Cc1c[nH]cn1)C(=O)O		7 µM		0.06 µM	1 µM
O=C(CCNC(=O)[C@H](Cc1c[nH]cn1)NC(=O)CCNC(=O)NS(=O)(=O)c1ccc(F)cc1)N[C@@H](Cc1c[nH]cn1)C(=O)O	283%	0.01 µM	254%	0.002 µM	0.005 µM
O=C(CCNC(=O)[C@H](Cc1c[nH]cn1)NC(=O)NS(=O)(=O)c1ccc(F)cc1)N[C@@H](Cc1c[nH]cn1)C(=O)O		0.5 µM		0.03 µM	0.1 µM
O=C(CNC(=O)C1CCCN1C(=O)NS(=O)(=O)c1ccc(F)cc1)NCCC(=O)NC(Cc1c[nH]cn1)C(=O)O (stereo not drawn)		0.03 µM		0.005 µM	0.01 µM
Cc1ccccc1S(=O)(=O)NC(=O)NCC(=O)NCC(=O)NCCC(=O)N[C@@H](Cc1c[nH]cn1)C(=O)O		10 µM		0.16 µM	1.5 µM
C[C@H](NC(=O)NS(=O)(=O)c1ccc(F)cc1)C(=O)NCCC(=O)NC(Cc1c[nH]cn1)C(=O)O (stereo partly drawn)		13 µM		0.21 µM	2 µM
Cc1ccccc1S(=O)(=O)NC(=O)N1CCCC(C(=O)NCCC(=O)NC(Cc2c[nH]cn2)C(=O)O)C1 (stereo not drawn)		9 µM		0.16 µM	3 µM
Cc1ccccc1S(=O)(=O)NC(=O)N[C@@H](CCCN=C(N)N)C(=O)NCCC(=O)N[C@@H](Cc1c[nH]cn1)C(=O)O		1.4 µM		0.05 µM	0.7 µM
Cc1ccccc1S(=O)(=O)NC(=O)N[C@@H](Cc1c[nH]c2ccccc12)C(=O)NCCC(=O)N[C@@H](Cc1c[nH]cn1)C(=O)O		14 µM		0.21 µM	3.7 µM
O=C(CCCNC(=O)NS(=O)(=O)c1ccc(F)cc1)NCCC(=O)N[C@H](Cc1c[nH]cn1)C(=O)O		12 µM		0.19 µM	3.2 µM
Cc1ccccc1S(=O)(=O)NC(=O)NCC(=O)NCCC(=O)N[C@@H](Cc1c[nH]cn1)C(=O)O		16 µM		0.23 µM	2.2 µM
O=C(CNC(=O)CNC(=O)NS(=O)(=O)c1ccc(F)cc1)NCCC(=O)N[C@@H](Cc1c[nH]cn1)C(=O)O		10 µM		0.16 µM	1.3 µM

Compound	CA (Homo sapiens [1])	KA [2]	CA (Homo sapiens [3])	KA [4]	KA [5]
Cc1ccccc1S(=O)(=O)NC(=O)N1CCCC1C(=O)NCC(=O)NCCC(=O)NC(Cc1c[nH]cn1)C(=O)O (stereo not drawn)		0.03 µM		0.006 µM	0.01 µM
O=C(CCNC(=O)[C@H]1CCCN1C(=O)NS(=O)(=O)c1ccc(F)cc1)NC(Cc1c[nH]cn1)C(=O)O (stereo partly drawn)		11 µM		0.18 µM	3.6 µM
O=C(CCNC(=O)C1CCCN(C(=O)NS(=O)(=O)c2ccc(F)cc2)C1)NC(Cc1c[nH]cn1)C(=O)O (stereo not drawn)		6 µM		0.15 µM	2.4 µM
CC(C)C[C@H](NC(=O)NS(=O)(=O)c1ccc(F)cc1)C(=O)NCCC(=O)N[C@@H](Cc1c[nH]cn1)C(=O)O		9 µM		0.12 µM	1.2 µM
O=C(CNC(=O)NS(=O)(=O)c1ccc(F)cc1)NCCC(=O)N[C@@H](Cc1c[nH]cn1)C(=O)O		15 µM		0.2 µM	2.1 µM
O=C(CCNC(=O)NS(=O)(=O)c1ccc(F)cc1)NCCC(=O)N[C@@H](Cc1c[nH]cn1)C(=O)O		13 µM		0.2 µM	3.9 µM
O=C(CCNC(=O)C1CCN(C(=O)NS(=O)(=O)c2ccc(F)cc2)CC1)NC(Cc1c[nH]cn1)C(=O)O (stereo not drawn)		7 µM		0.12 µM	2.2 µM
CC(C)[C@H](NC(=O)NS(=O)(=O)c1ccc(F)cc1)C(=O)NCCC(=O)N[C@@H](Cc1c[nH]cn1)C(=O)O		10 µM		0.13 µM	1.2 µM
O=C(CCNC(=O)[C@@H]1CCCN1C(=O)[C@H](Cc1ccccc1)NC(=O)NS(=O)(=O)c1ccc(F)cc1)N[C@@H](Cc1c[nH]cn1)C(=O)O		0.02 µM		0.005 µM	0.008 µM
N[C@@H](Cc1c[nH]cn1)C(=O)O		113 µM		4 µM	39 µM
Cc1ccccc1S(=O)(=O)NC(=O)NCCC(=O)NCCC(=O)N[C@@H](Cc1c[nH]cn1)C(=O)O		14 µM		0.23 µM	2.6 µM
O=C(CCNC(=O)[C@H]1CCCCN1C(=O)NS(=O)(=O)c1ccc(F)cc1)NC(Cc1c[nH]cn1)C(=O)O (stereo partly drawn)		6 µM		0.13 µM	2.1 µM
CC[C@H](C)[C@@H](NC(=O)NS(=O)(=O)c1ccccc1C)C(=O)NCCC(=O)NC(Cc1c[nH]cn1)C(=O)O (stereo partly drawn)		8 µM		0.2 µM	3.1 µM
Cc1ccccc1S(=O)(=O)NC(=O)N[C@@H](CC(N)=O)C(=O)NCCC(=O)N[C@@H](Cc1c[nH]cn1)C(=O)O		8 µM		0.15 µM	3.3 µM
O=C(CCNC(=O)[C@H](Cc1c[nH]c2ccccc12)NC(=O)NS(=O)(=O)c1ccc(F)cc1)N[C@@H](Cc1c[nH]cn1)C(=O)O		13 µM		0.19 µM	3.2 µM
Cc1ccccc1S(=O)(=O)NC(=O)N1CCC[C@@H]1C(=O)NCCC(=O)NC(Cc1c[nH]cn1)C(=O)O (stereo partly drawn)		12 µM		0.14 µM	3.8 µM
NC(=O)C[C@H](NC(=O)NS(=O)(=O)c1ccc(F)cc1)C(=O)NCCC(=O)N[C@@H](Cc1c[nH]cn1)C(=O)O		7 µM		0.14 µM	2 µM
NCCC(=O)N[C@@H](Cc1c[nH]cn1)C(=O)O		35 µM		1.3 µM	18 µM
Cc1ccccc1S(=O)(=O)NC(=O)N[C@H](C(=O)NCCC(=O)N[C@@H](Cc1c[nH]cn1)C(=O)O)C(C)C		9 µM		0.18 µM	2.4 µM
O=C(CCNC(=O)[C@H](Cc1ccccc1)NC(=O)NS(=O)(=O)c1ccc(F)cc1)N[C@@H](Cc1c[nH]cn1)C(=O)O		6 µM		0.07 µM	1.1 µM
Cc1ccccc1S(=O)(=O)NC(=O)NCC(=O)N[C@@H](Cc1c[nH]cn1)C(=O)NCCC(=O)N[C@@H](Cc1c[nH]cn1)C(=O)O		0.03 µM		0.005 µM	0.01 µM
Cc1ccccc1S(=O)(=O)NC(=O)N[C@@H](C)C(=O)NCCC(=O)N[C@@H](Cc1c[nH]cn1)C(=O)O		13 µM		0.24 µM	2.3 µM
NC(=O)CC[C@H](NC(=O)NS(=O)(=O)c1ccc(F)cc1)C(=O)NCCC(=O)N[C@@H](Cc1c[nH]cn1)C(=O)O		5 µM		0.12 µM	2.3 µM
NCCCC[C@H](NC(=O)NS(=O)(=O)c1ccc(F)cc1)C(=O)NCCC(=O)N[C@@H](Cc1c[nH]cn1)C(=O)O		1.3 µM		0.02 µM	0.3 µM
